# High-throughput results from PubChem.
# Shown is part of a subset that was picked to be rich in hits.
# UPR CHOP act – activators of apoptotic arm of unfolded protein response (CHOP) | 0.34% of 330,000 active | activation, % at 10 µM | CHO-CHOP luciferase reporter, UPR activation, luminescence; percent of tunicamycin response over DMSO baseline;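 active = at 10 µM dose, activation of 40% or more, normalized to positive control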;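 also: 100% = tunicamycin at 10 µg/mL and 0% = DMSO alone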
#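 Test system: CHO CHOP reporter cells. Input: 500 CHO-CHOP cells per well. Medium: F12 with 10% FBS. Technique: luciferase luminescence. Measure: percent activation relative to tunicamycin control. Dosing: 10 µM compound, 0.5% DMSO. Timing: 16-18 h cell attachment, then 6 h compound exposure, 37 °C.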
# TLR4-MyD88 BLA – blocks binding of human TLR4 to MyD88; HeLa CL3-4 TLR4/MyD88 BLA complementation, FRET ratio; inhibition, % at 8.4 µM; AID 861; O00206+Q99836; 0.18% of 200,000 active; in the data active = inhibition above about 25%;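 also: 0% = vehicle and 100% = reference inhibitor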
# NOD2-RIPK2 inh – blocks binding of human NOD2 to RIPK2. 0.38% of 360,000 active. O43353. inhibition, % at 4.98 µM. CHO BLA complementation NOD2-RIPK2, CCF4 ratio. AID 624267; in the data active = inhibition above about 21%;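 also: 0% = vehicle only and 100% = reference blocker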
# Target sequence (O43353 whole entry, looked up): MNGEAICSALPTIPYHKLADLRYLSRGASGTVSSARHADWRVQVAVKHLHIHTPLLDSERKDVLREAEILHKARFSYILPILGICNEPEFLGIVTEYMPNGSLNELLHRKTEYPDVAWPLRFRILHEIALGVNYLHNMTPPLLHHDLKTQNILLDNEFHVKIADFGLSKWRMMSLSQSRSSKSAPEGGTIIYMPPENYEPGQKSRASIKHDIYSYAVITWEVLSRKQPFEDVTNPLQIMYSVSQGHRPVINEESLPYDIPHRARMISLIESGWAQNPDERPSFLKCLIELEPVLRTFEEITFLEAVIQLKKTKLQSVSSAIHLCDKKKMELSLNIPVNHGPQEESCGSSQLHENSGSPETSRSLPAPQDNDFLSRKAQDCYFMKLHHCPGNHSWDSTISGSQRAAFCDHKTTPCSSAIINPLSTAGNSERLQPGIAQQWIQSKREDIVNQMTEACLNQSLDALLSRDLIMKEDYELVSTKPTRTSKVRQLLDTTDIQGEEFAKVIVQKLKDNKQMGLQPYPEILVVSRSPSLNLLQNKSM
# CHOP inhibitor – CHOP inhibition in unfolded protein response | AID 2732 | CHO-K1 CHOP-promoter luciferase, tunicamycin-induced, 15-18 h | inhibition, % at 10 µM | 3.8% of 220,000 active;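 active = compounds that reduced the stress-induced luciferase reporter signal by more than about 70% of percent inhibition, limit read from the data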;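 also: 0% = tunicamycin plus vehicle and 100% = wells without tunicamycin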
# XBP1 UPR activ – activators of adaptive arm of unfolded protein response (XBP1); CHO-XBP1 luciferase reporter, IRE1-XBP1 UPR activation, luminescence; percent of tunicamycin response, DMSO as zero; activation, % at 20 µM; 0.33% of 330,000 active; AID 463104;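 active = versus positive control, 20 µM dose yields 30% or more activation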;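 also: 100% = tunicamycin at 10 µg/mL and 0% = DMSO only wells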
#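 Material: CHO cell line with stable XBP1 luciferase reporter; buffer or medium: F12 medium containing 10% fetal bovine serum; compound: single point, 20 µM final compound, 1% DMSO; incubation: 6 h treatment, 37 °C; measured by: glow luminescence from Steady-Glo reagent; evaluation: activation, % of tunicamycin; control set: tunicamycin high, DMSO low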
# TLR9-MyD88 inh – blocks human TLR9 binding to MyD88 | Q9NR96+Q99836 | CHO BLA complementation TLR9-MyD88, CCF4 FRET ratio | inhibition, % at 4.98 µM | 0.21% of 340,000 active | AID 504734;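 active = inhibition above the mean over all tested compounds plus 3 SD, cut at about 21% in these data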;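 also: 0% = DMSO only wells and 100% = clavulanate BLA inhibitor control wells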
# * marks the source's active call; other numbers are inactive results; x = no result shown.
SMILES,UPR CHOP act,TLR4-MyD88 BLA,NOD2-RIPK2 inh,CHOP inhibitor,XBP1 UPR activ,TLR9-MyD88 inh
CCN1CCN(Cc2ccc(NC(=O)c3cc(NC(=O)N4CCNC4=O)cc(OC)c3)cc2C(F)(F)F)CC1,-0.6,x,-11.5,9.5,2.0,-1.2
O=C(CSc1nnc2ccccn12)Nc1cccc(-c2nc3ccccc3s2)c1,1.9,0.0,0.8,93.2*,1.9,4.8
COc1ccc(Nc2sc(C(=O)Nc3cccc(Cl)c3)c(N)c2C(=O)Nc2ccccc2OC)cc1,x,-0.5,x,15.8,x,x
Cc1ccccc1Oc1ccc2c(c1)[C@@H]1C[C@H](N(C)C(=O)c3ccco3)[C@H]([C@H](C)O)C(=O)N1CC2,x,x,1.7,x,x,1.1
Clc1cc(Br)ccc1OCCOCCOc1cccc2cccnc12,-2.0,11.5,-2.2,70.6*,-3.4,-2.2
Cc1ccc(C(=O)NN2C(=O)/C(=C/c3cn(C)c4ccccc34)SC2=S)cc1,x,-2.5,-11.8,25.7,x,-12.0
Cc1ccccc1N(CC(=O)N1CCN(Cc2ccccc2)CC1)S(C)(=O)=O,x,x,2.0,x,x,-4.3
O=C(NC(NC(=O)c1ccccc1)c1ccccc1)c1ccccc1,-0.3,-9.9,-10.1,79.6*,-2.1,3.1
CCOc1cc(/C=C2\SC(N)=NC2=O)ccc1O,0.4,x,-6.5,x,0.8,4.4
CCCCN(C)C(=O)c1sc(=O)n(Cc2c(C)noc2C)c1C,x,x,-0.3,x,x,x
Cc1ccsc1/C=N/n1c(-c2cc(-c3ccccc3)n[nH]2)n[nH]c1=S,-0.7,x,10.6,-0.3,2.0,3.2
CC(=O)N1Cc2cc([N+](=O)[O-])ccc2Oc2ccccc21,-1.2,2.8,-6.4,3.7,-2.6,2.0
O=C(Cn1cncc1-c1ccc([N+](=O)[O-])cc1)Nc1cccc2ccccc12,x,-0.2,-3.3,92.5*,x,4.2
O=c1c2ccccc2sn1-c1ccc(S(=O)(=O)N2CCCCC2)cc1,6.2,7.0,1.4,x,-2.5,1.2
N/C(CS(=O)(=O)c1ccc(F)cc1)=N\O,-2.0,x,-12.2,9.7,1.4,-3.0
Cc1ccc2nc(SCC(=O)Nc3cc(C(C)(C)C)nn3-c3ccccc3)[nH]c2c1,0.5,-5.8,0.4,72.3*,-1.2,-1.6
CC(=O)c1c(C)oc2c1C(=O)c1ccccc1C2=O,x,10.8,1.8,73.0*,x,4.8
CCc1ccc(NC(=S)N2CCN(c3cccc(OC)c3)CC2)cc1,-0.3,3.6,6.4,72.4*,-2.4,-5.2
CCOC(=O)C1=C(C)Nc2sc(C(=O)c3ccc(F)cc3)c(N)c2C1c1ccc(C(=O)OC)cc1 (stereo not given),7.5,-10.7,-0.7,29.9,3.5,-16.5
COc1cccc(N2CCN(c3ccc(S(=O)(=O)N4CCN(C)CC4)cc3[N+](=O)[O-])CC2)c1,-1.9,x,4.5,x,-3.4,-9.0
CCOC(=O)N1CCN(c2nc(C)cc(C(F)(F)F)n2)CC1,-1.1,3.7,-2.9,70.6*,4.1,-6.8
O=C(Cc1cccc2ccccc12)N/N=C1\CCCc2ccccc21,0.7,6.7,8.9,91.8*,-2.9,-10.0
CCc1nc(N2CCCCC2C(=O)O)c2oc3ccccc3c2n1 (stereo not given),-0.9,x,-8.2,-10.7,0.5,3.1
CCCCN(CC)S(=O)(=O)c1ccc(C(=O)Nc2nnc(-c3ccccc3Cl)o2)cc1,10.3,8.2,-10.9,87.8*,-0.8,3.5
O=C(N/N=C/c1c(O)ccc2ccccc12)c1[nH]ncc1Br,2.4,-3.4,0.1,77.9*,3.8,5.8
SMILES,UPR CHOP act,TLR4-MyD88 BLA,NOD2-RIPK2 inh,CHOP inhibitor,XBP1 UPR activ,TLR9-MyD88 inh
COc1ccccc1C(=O)NNC(=S)NC(=O)c1sc2ccccc2c1Cl,13.4,1.4,-2.7,80.0*,26.3,-3.9
CCC(C)C(NC(=O)c1ccccc1NC(=O)c1ccc(OC)cc1)C(=O)NCc1ccco1 (stereo not given),0.2,1.6,-11.7,71.2*,-1.0,-10.8
C=CCn1c(Cn2c(-c3cnccn3)nc3ccccc32)nc2ccccc21,x,x,6.2,x,x,x
O=c1c2cc(Cl)ccc2nc(-c2ccc(Cl)c(Cl)c2)n1O,1.8,x,-12.1,102.3*,10.4,-5.6
O=C(Nc1nc2cc3c(cc2s1)OCO3)c1cccc(N2C(=O)CCC2=O)c1,5.9,x,-4.4,5.3,2.4,-1.4
CCCCCc1nc2sc3c(c2c(=O)n1NC(=O)c1ccc([N+](=O)[O-])cc1)CC(C)(C)OC3,0.9,-3.0,-2.1,76.4*,-1.3,6.8
CC(=O)c1sc(Nc2ccc(Oc3ccccc3)cc2)nc1C,x,x,4.4,x,x,x
COc1ccc(Oc2nc(-c3ccccc3)ncc2S(=O)(=O)c2ccccc2)cc1,-1.2,-4.5,-2.3,73.3*,-1.9,-2.6
O=C(CCC(=O)c1ccc(F)cc1)Nc1cc(Cl)cc(Cl)c1,-0.5,-15.0,13.7,84.0*,1.5,3.5
COc1cc(/C=N/NC(=O)COc2ccccc2C)ccc1OC(=O)c1cccs1,16.1,-5.2,6.8,-1.8,17.0,-7.3
O=C(Nc1ccc2cn[nH]c2c1)c1c(Cl)cccc1Cl,-1.8,-11.3,-11.6,42.7,1.7,-12.0
C=CCNc1nc(N)c(C(=C(C#N)C#N)c2ccc(Br)cc2)s1,-0.1,12.6,-5.7,81.4*,-2.0,0.7
CCCCCCCCN1C(=O)[C@H](CC(=O)NCCC(C)C)C[C@@]2(C(=O)OCC)CCCC=C12,x,x,3.6,x,x,x
O=C1NC[C@@H](CCCCN2C[C@H](Cc3ccc(O)cc3)N(CCc3ccccc3)C(=O)C2=O)N(Cc2ccccc2)C1=O,x,x,3.2,x,x,x
COC1OC(CO)C(N(C)C(C)=O)C1O (stereo not given),x,x,-2.2,x,x,5.4
CCCCN1C=CC(=C2C(=O)c3ccccc3C2=O)C=C1,-10.1,-2.0,-3.7,94.3*,-5.9,-1.6
CC1CCCC(n2c(=S)[nH]c3ccccc3c2=O)C1C (stereo not given),-1.3,0.3,-4.7,93.8*,2.7,-3.9
COc1ccc(C(=O)Nc2ccc(Oc3nc(C)nc4sc(-c5ccccc5)cc34)cc2)cc1OC,6.3,-9.8,-0.8,80.9*,3.7,-5.8
COc1ccc(-c2nsc3c(N4CCCC4)ncnc23)cc1,-7.0,8.8,3.4,90.5*,-3.9,-1.2
N#CC1=C(SCC(=O)NC23CC4CC(CC(C4)C2)C3)NC(=O)C(C#N)C12CCCCC2 (stereo not given),2.2,6.4,1.6,84.6*,-2.8,-8.1
COc1cccc(-c2ccc(C#N)c(OC(=O)c3c(Cl)cccc3Cl)n2)c1,0.9,-1.8,-0.9,35.6,-4.4,-1.4
CC(=O)C1=CCC(c2ccc(C)cc2)N(S(=O)(=O)c2ccc(Cl)cc2)C1 (stereo not given),x,x,-9.0,x,x,x
